ChEMBL document CHEMBL4334444, “Studies of Jatrogossone A as a Reactive Oxygen Species Inducer in Cancer Cellular Models” (J Nat Prod, 2019)
The source made the active and inactive calls. No cut-off for these calls is given here.

Tests used:
KOPN-8 [1] = test: Induction of apoptosis in human KOPN8 cells assessed as decrease in caspase 3/7 level after 3 to 24 hrs by Western blot analysis; type: functional, cell-based
How it was run: (§1)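 Western blot of KOPN-8 and MCF-7 lysates made in RIPA-type buffer (Tris pH 7.5, Triton X-100, deoxycholate, SDS) with protease and phosphatase inhibitors. 30 μg protein per lane was run on 4–12% Bis-Tris SDS-PAGE and transferred to nitrocellulose. Blots were probed for cleaved caspase-7 and PARP-1 and detected with IR-dye secondaries. Menadione served as positive control: 10 μM in KOPN-8, 30 μM in MCF-7. Blots are representative of three independent experiments.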

U2OS [2] = test: Antiproliferative activity against human U2OS assessed as reduction in cell viability at >10 uM by CellTiter-Glo assay; type: functional, cell-based
How it was run: (§2)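 CellTiter-Glo luminescent viability readout. Cells kept at 37 °C under 5% CO2. HMEC primary cells grown in basal medium with growth kit; leukemia lines and murine BCR-ABL (WT, Bax/Bak DKO) cultured per earlier description. Positive controls: staurosporine 25 μM, gambogic acid 10 μM, a toxic quinoline. At least two biological replicates in technical triplicate; luminescence normalized to untreated controls; EC50 computed.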

[3] = Stability in DMSO assessed as micheal adduct formation by measuring intact compound incubated for 16 hrs in presence of NAC by LC-MS analysis; type: physicochemical
U2OS [4] = test: Induction of ROS generation in human U2OS cells at 30 uM incubated for 1 hr by CellROX green reagent based fluorescence assay; type: functional, cell-based
How it was run: (§3)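 CellROX green assay in MCF-7 or U2OS cells. Cells were exposed to test compound for 1 h at 37 °C alongside 0.5% DMSO (negative control) and menadione 10–30 μM (positive control), with or without NAC (50–500 μM) as scavenger. CellROX was then added at 5 μM final for 30 min. Cells were PBS-washed, fixed in 4% paraformaldehyde for 15 min, and fluorescence read at 535 nm.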

MCF7 [5] = test: Induction of ROS generation in human MCF7 cells at 30 uM incubated for 1 hr in presence of NAC by CellROX green reagent based fluorescence assay; type: functional, cell-based; how it was run: as §3
U2OS [6] = test: Induction of mito-phagy in human U2OS cells transfected with mKeima-Red-Mito-7 at 1.25 to 2.5 uM incubated for 8 hrs by confocal scanning microscopic method; type: functional, cell-based
How it was run: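 U2OS stably expressing mKeima-Red-Mito-7 (G418 250 μg/mL selection, flow-sorted) were plated at 40 000 cells per well and incubated overnight. Cells were treated 8 h at 37 °C; DMSO 0.5% served as negative control. Live cells were imaged by confocal microscopy at 60×. Mitophagy was scored as the ratio of mitophagy-event fluorescence to cytoplasmic mitochondrial fluorescence. Values are mean and SD of at least three experiments.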

U2OS [7] = test: Induction of ROS generation in human U2OS cells at 30 uM incubated for 1 hr in presence of NAC by CellROX green reagent based fluorescence assay; type: functional, cell-based; how it was run: as §3
MCF7 [8] = test: Induction of apoptosis in human MCF7 cells assessed as decrease in caspase 3/7 level after 3 to 24 hrs by Western blot analysis; type: functional, cell-based; how it was run: as §1
MCF7 [9] = test: Induction of mitochondrial membrane potential loss in human MCF7 cells at 30 uM after 24 to 48 hrs by TMRM staining based flow cytometric analysis; type: functional, cell-based
How it was run: (§4)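 TMRM flow cytometry. KOPN-8 (4 × 10^4 or 5 × 10^5 per well) or MCF-7 (2 × 10^4 or 2 × 10^5 per well) were seeded 24 h, then treated 24–48 h. FCCP 10 μM was added 10 min before staining as positive control. Cells were stained with TMRM 100 nM for 0.5 h, then PBS-washed, resuspended in PBS with 1% FBS and analysed by flow cytometry; DAPI flagged compromised cells.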

KOPN-8 [10] = test: Induction of mitochondrial membrane potential loss in human KOPN8 cells at 30 uM after 24 to 48 hrs by TMRM staining based flow cytometric analysis; type: functional, cell-based; how it was run: as §4
KOPN-8 [11] = test: Induction of mitochondrial membrane potential loss in human KOPN8 cells at 30 uM by TMRM staining based flow cytometric analysis; type: functional, cell-based; details: TDE = time-dependent effect; how it was run: as §4
MCF7 [12] = test: Induction of ROS generation in human MCF7 cells at 30 uM incubated for 1 hr by CellROX green reagent based fluorescence assay; type: functional, cell-based
How it was run: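 CellROX green ROS assay: cells exposed 1 h at 37 °C (30 μM) with DMSO 0.5% (v/v) negative control, menadione 10 μM positive control, ± NAC (100 μM per figure legend). CellROX green added at 5 μM final, 30 min more; washed, fixed in 4% paraformaldehyde 15 min, fluorescence read at 485 ex/535 em. Mean and SD of at least three experiments; two-way ANOVA.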

HMEC [13] = test: Cytotoxicity against human HMEC cells assessed as reduction in cell viability at 0.1 to 250 uM by CellTiter-Glo assay; type: cell-based; how it was run: as §2
MCF7 [14] = test: Induction of mitochondrial membrane potential loss in human MCF7 cells at 4 uM after 24 to 48 hrs by TMRM staining based flow cytometric analysis; type: functional, cell-based; how it was run: as §4
KOPN-8 [15] = test: Cytotoxicity against human KOPN8 cells assessed as cell viability at 0.75 to 100 uM after 72 hrs in presence of pan caspase inhibitor, Z-VAD-FMK by CellTiter-Glo assay; type: functional, cell-based
K562 = test: Antiproliferative activity against human K562 cells assessed as reduction in cell viability at 0.1 to 250 uM by CellTiter-Glo assay; type: functional, cell-based; how it was run: as §2
KOPN-8 [16] = test: Induction of apoptosis in human KOPN8 cells assessed as increase in cleaved PARP 1 level at 1 to 10 uM after 3 hrs by Western blot analysis; type: functional, cell-based; how it was run: as §1
SUP-B15 = test: Antiproliferative activity against human SUP-B15 cells assessed as reduction in cell viability at 0.1 to 250 uM by CellTiter-Glo assay; type: functional, cell-based; how it was run: as §2
KOPN-8 [17] = test: Induction of cell death in human KOPN8 cells at 4 to 10 uM after 24 hrs; type: functional, cell-based
UoC-B1 = test: Antiproliferative activity against human UOCB1 cells assessed as reduction in cell viability at 0.1 to 250 uM by CellTiter-Glo assay; type: functional, cell-based; how it was run: as §2
KOPN-8 [18] = test: Upregulation of Trx level in human KOPN8 at 1 uM after 3 to 6 hrs by Western blot analysis; type: functional, cell-based
How it was run: (§5)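 Western blot of KOPN-8 or MCF-7 lysates, 30 μg protein per lane on 4–12% Bis-Tris SDS-PAGE and transferred to nitrocellulose. Blots were probed with an oxidative stress defense antibody cocktail (catalase, SOD1, Trx, smooth muscle actin) and tubulin, and detected with IR-dye secondaries on a LI-COR Odyssey.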

KOPN-8 [19] = test: Upregulation of Trx expression in human KOPN8 at 10 uM after 3 to 6 hrs by Western blot analysis; type: functional, cell-based; how it was run: as §5
HepG2 = test: Antiproliferative activity against human HepG2 cells assessed as reduction in cell viability at 0.1 to 250 uM by CellTiter-Glo assay; type: functional, cell-based; how it was run: as §2
HMEC [20] = test: Cytotoxicity against human HMEC cells assessed as cell detachment; type: cell-based

| Compound | Activity (KOPN-8 [1]) | Activity (U2OS [4]) | Activity (MCF7 [5]) | Activity (U2OS [6]) | Activity (U2OS [7]) | Activity (MCF7 [8]) | Activity (KOPN-8 [11]) | Activity (MCF7 [12]) | also measured |
| --- | --- | --- | --- | --- | --- | --- | --- | --- | --- |
| CC(=O)O[C@H]1/C2=C/[C@@H](C)C(=O)C[C@H]3[C@@H](/C=C(\C)C(=O)[C@H]2C[C@H]1C)C3(C)C | Dose-dependent effect | Active | inactive | Active | inactive | Dose-dependent effect | Tde | Active | inhibition (U2OS [2]): Active; Stability [3]: Stable; Activity (MCF7 [9]): inactive; Activity (KOPN-8 [10]): Active |
| CC1=C2CC(C)(C)/C=C/C(=O)/C(C)=C\C3=C[C@H](C)C[C@]3(O2)C1=O [JATROPHONE] | Dose-dependent effect | Active | inactive | Active | inactive | Dose-dependent effect | Tde | Active | Activity (HMEC [13]): Toxic; Activity (MCF7 [14]): inactive; Activity (KOPN-8 [15]): inactive; inhibition (K562): Active; Activity (KOPN-8 [16]): Active; inhibition (SUP-B15): Active; Activity (KOPN-8 [17]): Active; inhibition (UoC-B1): Active; Activity (KOPN-8 [18]): Active; Activity (KOPN-8 [19]): inactive; inhibition (HepG2): Active; Activity (HMEC [20]): Toxic |
